Test results from ChEMBL document CHEMBL5058577, “EUbOPEN Chemogenomics Library 2 (Multiplex)” (2022).

Test system: HEK-293T
Test: Multiplex assay against HEK293T
Type: toxicity, cell-based
Conditions: human
Procedure, shortened: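 Compound was added to live cells that had been stained at seeding with Hoechst33342, BioTracker Green Microtubule Cytoskeleton Dye, MitoTracker Red and Annexin V Alexa Fluor 680, and imaging followed on a CQ1 microscope at 37°C and 5% CO2. CellPathfinder machine-learning gating divided cells into Hoechst high-intensity objects or normal cells, normal cells into healthy, pyknosed or fragmented nuclei, and pyknosed cells into mitotic or apoptotic. Tubulin, mitochondrial-mass and membrane-permeability phenotypes are per cents of healthy-nucleus cells.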

[1] = 12 h, 1 µM, compound concentration 1 uM, replicate 1
[2] = 12 h, 1 µM, compound concentration 1 uM, replicate 2
[3] = 12 h, 10 µM, compound concentration 10 uM, replicate 1
[4] = 12 h, 10 µM, compound concentration 10 uM, replicate 2
[5] = 24 h, 1 µM, compound concentration 1 uM, replicate 1
[6] = 24 h, 1 µM, compound concentration 1 uM, replicate 2
[7] = 24 h, 10 µM, compound concentration 10 uM, replicate 1
[8] = 24 h, 10 µM, compound concentration 10 uM, replicate 2
[9] = 48 h, 1 µM, compound concentration 1 uM, replicate 1
[10] = 48 h, 1 µM, compound concentration 1 uM, replicate 2
[11] = 48 h, 10 µM, compound concentration 10 uM, replicate 1
[12] = 48 h, 10 µM, compound concentration 10 uM, replicate 2

Cc1noc(-c2ccc(-c3ccc(CC(=O)O)cc3)cc2)c1NC(=O)O[C@H](C)c1ccccc1Cl
Population Apoptotic (%) [1]: 29% | Population Fragmented Nuclei (%) [1]: 7% | Population Healthy Nuclei (%) [1]: 79% | Population Hoechst High Intensity Objects (%) [1]: 5% | Population Membrane Permeable-Phenotype (%) [1]: 0% | Population Mitochondria Different-Phenotype (%) [1]: 38% | Population Mitotic Cells (%) [1]: 70% | Population Normal (%) [1]: 94% | Population Pyknosed Nuclei (%) [1]: 13% | Population Tubulin-Different-Phenotype (%) [1]: 29% | Total Cell Count [1]: 403 | Population Apoptotic (%) [2]: 59% | Population Fragmented Nuclei (%) [2]: 4% | Population Healthy Nuclei (%) [2]: 77% | Population Hoechst High Intensity Objects (%) [2]: 11% | Population Mitochondria Different-Phenotype (%) [2]: 69% | Population Mitotic Cells (%) [2]: 40% | Population Normal (%) [2]: 88% | Population Pyknosed Nuclei (%) [2]: 17% | Population Tubulin-Different-Phenotype (%) [2]: 28% | Total Cell Count [2]: 296 | Population Apoptotic (%) [3]: 51% | Population Fragmented Nuclei (%) [3]: 11% | Population Healthy Nuclei (%) [3]: 68% | Population Hoechst High Intensity Objects (%) [3]: 7% | Population Membrane Permeable-Phenotype (%) [3]: 0% | Population Mitochondria Different-Phenotype (%) [3]: 72% | Population Mitotic Cells (%) [3]: 48% | Population Normal (%) [3]: 92% | Population Pyknosed Nuclei (%) [3]: 20% | Population Tubulin-Different-Phenotype (%) [3]: 65% | Total Cell Count [3]: 295 | Population Apoptotic (%) [4]: 41% | Population Fragmented Nuclei (%) [4]: 8% | Population Healthy Nuclei (%) [4]: 72% | Population Hoechst High Intensity Objects (%) [4]: 14% | Population Mitochondria Different-Phenotype (%) [4]: 69% | Population Mitotic Cells (%) [4]: 58% | Population Normal (%) [4]: 85% | Population Pyknosed Nuclei (%) [4]: 18% | Population Tubulin-Different-Phenotype (%) [4]: 34% | Total Cell Count [4]: 341 | Population Apoptotic (%) [5]: 22% | Population Fragmented Nuclei (%) [5]: 10% | Population Healthy Nuclei (%) [5]: 79% | Population Hoechst High Intensity Objects (%) [5]: 5% | Population Membrane Permeable-Phenotype (%) [5]: 0% | Population Mitochondria Different-Phenotype (%) [5]: 23% | Population Mitotic Cells (%) [5]: 77% | Population Normal (%) [5]: 94% | Population Pyknosed Nuclei (%) [5]: 9% | Population Tubulin-Different-Phenotype (%) [5]: 17% | Total Cell Count [5]: 570 | Population Apoptotic (%) [6]: 40% | Population Fragmented Nuclei (%) [6]: 9% | Population Healthy Nuclei (%) [6]: 80% | Population Hoechst High Intensity Objects (%) [6]: 7% | Population Mitochondria Different-Phenotype (%) [6]: 42% | Population Mitotic Cells (%) [6]: 60% | Population Normal (%) [6]: 92% | Population Tubulin-Different-Phenotype (%) [6]: 20% | Total Cell Count [6]: 378 | Population Apoptotic (%) [7]: 39% | Population Fragmented Nuclei (%) [7]: 7% | Population Healthy Nuclei (%) [7]: 76% | Population Hoechst High Intensity Objects (%) [7]: 8% | Population Membrane Permeable-Phenotype (%) [7]: 1% | Population Mitochondria Different-Phenotype (%) [7]: 58% | Population Mitotic Cells (%) [7]: 60% | Population Normal (%) [7]: 91% | Population Pyknosed Nuclei (%) [7]: 16% | Population Tubulin-Different-Phenotype (%) [7]: 47% | Total Cell Count [7]: 352 | Population Apoptotic (%) [8]: 32% | Population Fragmented Nuclei (%) [8]: 9% | Population Healthy Nuclei (%) [8]: 75% | Population Hoechst High Intensity Objects (%) [8]: 16% | Population Membrane Permeable-Phenotype (%) [8]: 0% | Population Mitochondria Different-Phenotype (%) [8]: 53% | Population Mitotic Cells (%) [8]: 68% | Population Normal (%) [8]: 83% | Population Pyknosed Nuclei (%) [8]: 15% | Population Tubulin-Different-Phenotype (%) [8]: 38% | Total Cell Count [8]: 390 | Population Apoptotic (%) [9]: 17% | Population Fragmented Nuclei (%) [9]: 11% | Population Healthy Nuclei (%) [9]: 82% | Population Hoechst High Intensity Objects (%) [9]: 4% | Population Membrane Permeable-Phenotype (%) [9]: 1% | Population Mitochondria Different-Phenotype (%) [9]: 20% | Population Mitotic Cells (%) [9]: 82% | Population Normal (%) [9]: 95% | Population Pyknosed Nuclei (%) [9]: 5% | Population Tubulin-Different-Phenotype (%) [9]: 14% | Total Cell Count [9]: 930 | Population Apoptotic (%) [10]: 35% | Population Fragmented Nuclei (%) [10]: 12% | Population Healthy Nuclei (%) [10]: 76% | Population Membrane Permeable-Phenotype (%) [10]: 0% | Population Mitochondria Different-Phenotype (%) [10]: 34% | Population Mitotic Cells (%) [10]: 64% | Population Pyknosed Nuclei (%) [10]: 10% | Population Tubulin-Different-Phenotype (%) [10]: 21% | Total Cell Count [10]: 494 | Population Apoptotic (%) [11]: 38% | Population Fragmented Nuclei (%) [11]: 10% | Population Healthy Nuclei (%) [11]: 79% | Population Hoechst High Intensity Objects (%) [11]: 6% | Population Membrane Permeable-Phenotype (%) [11]: 0% | Population Mitochondria Different-Phenotype (%) [11]: 40% | Population Mitotic Cells (%) [11]: 61% | Population Normal (%) [11]: 93% | Population Pyknosed Nuclei (%) [11]: 10% | Population Tubulin-Different-Phenotype (%) [11]: 33% | Total Cell Count [11]: 445 | Population Apoptotic (%) [12]: 46% | Population Fragmented Nuclei (%) [12]: 13% | Population Healthy Nuclei (%) [12]: 74% | Population Hoechst High Intensity Objects (%) [12]: 10% | Population Membrane Permeable-Phenotype (%) [12]: 1% | Population Mitochondria Different-Phenotype (%) [12]: 35% | Population Mitotic Cells (%) [12]: 53% | Population Normal (%) [12]: 89% | Population Pyknosed Nuclei (%) [12]: 11% | Population Tubulin-Different-Phenotype (%) [12]: 25% | Total Cell Count [12]: 508
